Measurements published in article PMC12018814 (Plant Biotechnology Journal, 2025).

Test system: Ach15909
Assay: HPLC of salidroside formed
Assay type: biochemical, Astilbe chinensis
Conditions: 2 mM UDP-glucose, 0.05-2.0 mM tyrosol, 50 mM PB pH 8.0, 37 °C, 30 min
Method in brief: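 Recombinant A. chinensis UGT was expressed in E. coli Rosetta 2 (DE3), Ni-NTA purified with an imidazole gradient, exchanged into PBS pH 7.4, and quantified by BCA. Reactions were started by adding protein and quenched for C18 HPLC (0.1% formic acid water/acetonitrile gradient, 275 nm). Salidroside was quantified against an external standard curve, in triplicate, with kinetic parameters from non-linear fitting.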

Q: OCCc1ccc(O)cc1 [compound 1, tyrosol] was tested. Which Km did it give?
A: The Km was 740 ± 200 µM.
